This excerpt belongs to a sample that is enriched for hits.
Pf gametocyte = late stage P. falciparum gametocyte viability inhibitors, primary screen, ATP luminescence, HTS; P. falciparum stage V gametocytes, 24 h; inhibition, % at 10.9 µM; hit rate 0.065% among 150,000;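 active = inhibition above the mean plus 3 SD of compounds within the control limits, set per campaign, cut at about 38% in these data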;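 also: 0% = DMSO wells and 100% = medium only without gametocytes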
Biofilm kill mix = clotrimazole potentiators killing C. albicans biofilm, primary screen, 4-compound mixtures | C. albicans biofilm persisters + clotrimazole, fluorescence viability; primary screen in compound mixtures of four per well | inhibition, % at 7.6 µM | hit rate 0.02% among 120,000 | AID 1242, 2008;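 active = inhibition above 30.3% in the primary screen of four-compound pools, then above 30% when the compound was retested; inconclusive = passed the primary limit but could not be retested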;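 also: compounds exposed to preformed 24 h biofilms for 48 h; 0% = untreated biofilm control and 100% = clotrimazole plus chlorhexidine kill blank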
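Probe or stimulus – Clotrimazole 50 µg/mL co-treatment · System – C. albicans biofilms · Schedule – 24 h biofilm formation, then 48 h compound exposure, 37 °C · Evaluation – percent inhibition of biofilm viability · Technique – 2-h Alamar Blue fluorescence, 535/590 nm excitation/emission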
ROMK primary = ROMK potassium channel modulators, primary screen, cell-based, thallium flux, MLSMR library; ATP-sensitive inward rectifier potassium channel 1 (Homo sapiens), P48048; Tet-inducible ROMK, thallium flux fluorescence; actives lie on both sides; B-score at 10 µM; hit rate 2% among 130,000;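 active = signal ratio slope over the read window, or its plate-corrected B-score, at least 3 SD from the plate mean, either direction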;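 also: B-score of the F/F0 ratio slope over 7 to 12 s after thallium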
Target sequence (P48048 whole entry, looked up): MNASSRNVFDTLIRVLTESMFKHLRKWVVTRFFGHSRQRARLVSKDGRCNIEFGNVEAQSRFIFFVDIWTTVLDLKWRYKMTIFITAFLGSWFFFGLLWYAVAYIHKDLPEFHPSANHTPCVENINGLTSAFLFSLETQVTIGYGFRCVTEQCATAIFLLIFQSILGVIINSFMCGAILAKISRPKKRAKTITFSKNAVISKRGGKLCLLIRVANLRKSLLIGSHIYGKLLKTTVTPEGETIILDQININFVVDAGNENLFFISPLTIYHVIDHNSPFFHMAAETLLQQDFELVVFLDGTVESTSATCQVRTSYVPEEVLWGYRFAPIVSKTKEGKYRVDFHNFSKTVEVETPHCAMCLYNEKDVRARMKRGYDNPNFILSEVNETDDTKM
ROMK retest = ROMK channel modulator hit retest, confirmation, cell-based, thallium flux, duplicate, resupplied hits; shares compounds with ROMK primary; fluorescence ratio; active compounds read low; normalized thallium flux (F/F0 slope) at 10 µM; hit rate 54% among 3,000;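 active = Flux at 10 µM at least 3 SD below or above vehicle control mean in one or both replicates; inconclusive = no clear call, values can overlap the other calls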
Active calls of the source: *; ? = inconclusive; . = not tested or not shown.

SMILES	Pf gametocyte	Biofilm kill mix	ROMK primary	ROMK retest
CCOc1ccccc1NC(=O)COC(=O)C(CC(C)C)N1C(=O)C2CC=CCC2C1=O (stereo not drawn)	.	19	.	0.063*
O=C(CNC1CCCCCC1)Nc1ccccc1N1CCOCC1	-2	11	0.12	.
O=c1c2ccccc2sn1-c1nccs1	-4	9	-3.7*	0.071
CCOC(=O)Cn1c(COc2ccccc2OC)[n+](C)c2ccccc21	-28	.	.	.
CCCCN1C(=O)C2C(c3ccc(OC)cc3O)NC(CC(C)C)(C(=O)O)C2C1=O (stereo not drawn)	.	.	.	0.08
CC(=O)N1CCN(C2=NC(=O)/C(=C\c3cccs3)S2)CC1	7	18	-6.7*	0.083
Cc1cc(N2CCOCC2)ccc1/C=C\[N+](=O)[O-]	-21	0	-4.5*	0.05*
CCn1cc(C(=O)N2CCN(c3cccc(Cl)c3)CC2)c2cc(OC)c(OC)cc2c1=O	-1	.	1.3*	0.071
COC(=O)C1CCN(c2cnccn2)CC1	4	1	.	0.078
Cc1ccn2c(NC3CCCCC3)c(-c3cccc(-c4cccc(Cl)c4)c3)nc2c1	2	.	.	.
CC(C)CCNC(=O)c1onc(CSc2ccccc2)c1C(=O)NCCC(C)C	-9	.	.	.
CCn1nnnc1SCC(=O)NC1Cc2ccccc2C1	-25	26	-0.66	.
CCOC(=O)N1CCN(C(=O)c2ccc3c(=O)n(CCc4ccccc4)c(=S)[nH]c3c2)CC1	14	.	-0.23	.
Cc1[nH]c2ccccc2c1C(=O)C(=O)N1CC=C(c2ccccc2)CC1	-4	21	.	.
COC(=O)c1ccc(S(=O)(=O)NCc2ccccn2)n1C	-20	21	-0.032	.
O=C(NCCCn1ccnc1)c1cc(-c2cccc(O)c2)on1	-2	18	-2.5	.
COc1cc(CNCCc2ccc(S(N)(=O)=O)cc2)ccc1OCc1ccc(Cl)cc1	.	.	-2.6*	0.058*
CCC(OC(=O)c1nsc(Cl)c1Cl)C(=O)NC(C)(C)C (stereo not drawn)	.	11	1.5	.
CC(C)(C#CC(O)(c1ccccc1)c1ccccc1)N1CCCC1	7	-4	-0.34	.
CCC(=O)Nc1ccc(S(=O)(=O)Nc2ccc(Cl)nn2)cc1	-13	15	1.1	.
CC1=NN(c2ccccc2)C(=O)/C1=C\C=C\c1ccccc1	-14	21	.	.
C=CCc1ccccc1OCC(O)CN1CCN(c2ccc(C)cc2)CC1 (stereo not drawn)	7	.	-2.6*	0.056*
C#CCNC(=O)C1=C[C@H](C(C)(C)C)C[C@H](OCCCCO)O1	16	.	.	.
COc1ccc(OCCn2cnc3ccccc32)cc1	-13	.	.	.
O=C(NCc1ccc(Cl)cc1)c1ccc(N2CCCC2=O)cc1	.	12	0.51	.
SMILES	Pf gametocyte	Biofilm kill mix	ROMK primary	ROMK retest
CCc1nnc(NC(=O)c2c(OC)cccc2OC)s1	-4	.	.	.
c1ccc(N2CCOCCOCCOCCOCCOCC2)cc1	-11	22	-6.7*	0.085
COc1ccc(-n2c(C(C)n3nc(C)c([N+](=O)[O-])c3C)n[nH]c2=S)cc1 (stereo not drawn)	-14	21	.	.
Cc1nc(-c2ccccc2)sc1C1(C)CC(c2ccc(OC(F)(F)F)cc2)=NO1 (stereo not drawn)	4	18	.	.
CCOC(=O)/C=C(C)\C=C\c1c[nH]c2ccccc12	8	13	0.75	.
COCCn1nnnc1C(C(C)C)N1CCSCC1 (stereo not drawn)	-18	14	0.041	.
CC1CCCCC1NC(=O)/C(C#N)=C/c1ccccc1F (stereo not drawn)	8	18	-5.8*	0.043*
Cc1nc2ccc(Br)cc2c(=O)n1Cc1cccs1	-4	.	.	.
O=C1CCC(c2ccccc2)(c2ccccc2)CC1	.	12	.	.
COc1ccc(CCNc2ccc(C(CC(N)=O)NC(=O)c3cc(C)cc(C)c3)cc2[N+](=O)[O-])cc1 (stereo not drawn)	14	.	.	.
COc1ccc2[nH]c(=O)c(CN(C(C)=O)C3CCCCC3)cc2c1	11	.	0.47	.
Cc1ccccc1Nc1nc(N)nc(COC(=O)c2cccc(S(=O)(=O)NCc3ccccc3)c2)n1	-1	3	-3.8*	0.047*
COc1ccc(NC(C#N)c2ccccc2OCc2ccccc2)cc1 (stereo not drawn)	27	24	.	.
CC(C)(C)n1cc(S(=O)(=O)c2ccccc2)[nH]c1=O	5	2	-0.41	.
O=C(O)c1ccc2ncc(NC(=O)c3ccc(F)cc3)c(=O)n2c1	-1	12	.	.
COc1ccc(/C=C/C(=O)Nc2cccc(C(C)=O)c2)cc1	-40	13	1.4*	?
Cc1ccc(-n2ncc3c(N4CCCC4)ncnc32)c(C)c1	-11	.	0.02	.
COc1cc(C(=O)NCCN2C(=O)S/C(=C\c3ccc(F)cc3)C2=O)ccc1OCC(=O)N1CCOCC1	.	13	.	.
CN1C(=O)c2ccccc2C(C(=O)O)C1c1cccc(Cl)c1 (stereo not drawn)	-3	7	1.6*	0.077
COc1ccc(C2C(C(=O)c3ccco3)=C(O)C(=O)N2c2nnc(C)s2)cc1 (stereo not drawn)	5	6	-0.32	.
Cc1cccn2c(=O)c(/C=C3\SC(=S)NC3=O)c(NCCCN3CCOCC3)nc12	6	18	.	0.053*
O=C(NC(=S)N(Cc1ccccc1)Cc1ccccc1)c1ccccc1F	2	.	.	.
O=C1/C(=C/c2ccc(O)c(O)c2)SC(=S)N1Nc1ccccc1	.	14	-2*	0.058*
CCN(CC)S(=O)(=O)c1ccc(C)c(NC(=S)NNC(=O)C2CC2)c1	.	8	0.96	.
NC1=NC(=O)/C(=C/c2cccs2)S1	2	.	-1.8	.
SMILES	Pf gametocyte	Biofilm kill mix	ROMK primary	ROMK retest
CN1C(=O)c2ccc(C(=O)Nc3ccccc3O)cc2C1=O	-15	.	.	.
O=C(ON=C1CCN(c2ccc([N+](=O)[O-])cc2)CC1)c1ccccc1	-1	.	.	0.067*
CC(=O)c1cc(CN2CCN(CC=C(C)C)C(CCO)C2)cs1 (stereo not drawn)	-34	9	1.6	.
Cc1cc(/C=N/NC(N)=S)c(C)n1-c1cccc(Cl)c1	-7	3	2.2	.
O=C(CN1CCN(S(=O)(=O)c2ccc(Cl)s2)CC1)N1CCOCC1	15	16	-3.2*	0.076
COc1ccc(OCC(O)CN2CCN(c3ccccc3)CC2)cc1 (stereo not drawn)	21	25	-0.34	.
Cc1ccc(OCc2nc(-c3ccccc3)no2)cc1	7	10	0.063	.
O=c1[nH]c(C(F)(F)F)nc2c1nnn2Cc1ccccc1F	.	.	3.4*	0.077
NC(=O)Oc1cccc(OC(N)=O)c1	.	8	.	.
CN=c1scc(C)n1/N=C/c1ccc(O)cc1	-22	.	.	.
Cc1cc2c3c(c1)C(C)CC(C)(C)N3C(=O)C2=C(C#N)C#N (stereo not drawn)	-7	31	.	.
Cc1noc(C)c1COC(=O)c1ccc2c(c1)OCO2	.	.	-0.7	.
NC1=NC2=C(CCCC2)C2(CCCCC2)S1	5	.	-3.1*	0.064*

Screens (PubChem BioAssay)
